Source: ChEMBL document CHEMBL1133686, “6-Aminoquinolones as new potential anti-HIV agents” (J Med Chem, 2000)
pEC50: −log10 of the molar value. “And” between values parts separate entries of the source, which are not always exact repeats. Equal entries are not always repeated.

How the values were obtained:
C8166 = assay: Selectivity index in HIV-1 infected C8166 (human CD4) cells.; assay type: functional
Procedure, shortened: (§1)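 Selectivity index in C8166 cells, computed as the ratio of TC50 (concentration reducing cell growth by 50%) to EC50 (concentration reducing supernatant reverse transcriptase activity by 50% in HIV-1 IIIB-infected cultures).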

[1] = tested on: Human immunodeficiency virus 1; assay: In vitro antiviral activity against HIV-1 IIIB in C8166 (human CD4) cells.; assay type: functional, organism-based; settings: Human immunodeficiency virus 1, C8166
Procedure, shortened: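 HIV-1 IIIB infection of C8166 cells, compounds from DMSO stocks of 25 mM or higher. EC50 is the drug concentration (μM) reducing reverse transcriptase activity of culture supernatants by 50%. Syncytium formation, gp120 ELISA and cytopathic-effect reduction were also scored. Values are the mean of at least three experiments run in triplicate.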

C8166 (human) = assay: In vitro toxicity to C8166 (human CD4) cells.
Herpes simplex virus 1 = assay: Antiviral activity determined against herpes simplex virus type 1 (HSV-1) in vero cells; settings: Herpes simplex virus 1, Vero
[2] = Toxicity which reduces cell growth by 50% against herpes simplex virus type 1 (HSV-1) in vero cells
[3] = Selectivity index expressed as ratio of TC50 (HIV-1) to EC50 (HIV-1) in C8166 cells; assay type: functional; procedure, shortened: as §1

Row | Structure (SMILES) | SI (C8166) | pEC50 [1] | TC50 (C8166 (human)) | pEC50 (Herpes simplex virus 1) | TC50 [2] | SI [3]
1 | CC(C)(C)n1cc(C(=O)O)c(=O)c2cc(F)c(N3CCN(c4ccccn4)CC3)cc21 | 5 | 5.12 | 40 µM |  |  | 
2 | Cc1c(N2CCC(C)CC2)c(N)cc2c(=O)c(C(=O)O)cn(C3CC3)c12 | 4 | 4.70 | 80 µM |  |  | 
3 | Cc1c(N2CCc3ccccc3C2)c(N)cc2c(=O)c(C(=O)O)cn(C3CC3)c12 | 5 | 4.10 | 400 µM |  |  | 
4 | Cc1cn([C@H]2C[C@H](N=[N+]=[N-])[C@@H](CO)O2)c(=O)[nH]c1=O [ZIDOVUDINE] | 25000 | 7.70 | 500 µM |  |  | 
5 | CCOC(=O)c1cn(C(C)(C)C)c2cc(N3CCN(c4ccccn4)CC3)c(N)cc2c1=O | 1.5 | 4.29 | 77.9 µM | < 3.52 | >300 µM | 
6 | Cc1c(N2CCN(c3ccccn3)CC2)c(N)cc2c(=O)c(C(=O)O)cn(C)c12 | 6 | 5.12 | 46.2 µM |  |  | 
7 | COc1ccccc1N1CCN(c2cc3c(cc2N)c(=O)c(C(=O)O)cn3C(C)(C)C)CC1 | 6 and 9 | 5.49 | 20 µM | 4.48 | 300 µM | 
8 | Nc1cc2c(=O)c(C(=O)O)cn(N3CCN(c4ccccn4)CC3)c2cc1Cl | >2 | 3.30 | >1000 µM |  |  | 
9 | COc1ccc(N2CCN(c3cc4c(cc3N)c(=O)c(C(=O)O)cn4C(C)(C)C)CC2)cc1 | 1.4 | 5.02 | 13.8 µM |  |  | 
10 | CC(C)(C)n1cc(C(=O)O)c(=O)c2cc(N)c(N3CCN(c4ncccn4)CC3)cc21 | 4 | 5.02 | 42.6 µM |  |  | 
11 | CNc1cc2c(=O)c(C(=O)O)cn(C)c2cc1N1CCN(c2ccccn2)CC1 | 5 | 5.46 | 19.5 µM |  |  | 
12 | Cn1cc(C(=O)O)c(=O)c2cc(F)c(N3CCN(c4ccccn4)CC3)cc21 | 5 | 5.89 | 7 µM |  |  | 
13 | Cn1cc(C(=O)O)c(=O)c2cc(N)c(N3CCN(c4ccccn4)CC3)cc21 | 70 | 7.00 | 7 µM | 4.52 | 270 µM | 70
14 | Nc1cc2c(=O)c(C(=O)O)cn(C3CC3)c2cc1N1CCN(c2ccccn2)CC1 |  | 6.15 | 9 µM | 4.42 | 95 µM | 
15 | CC(C)(C)n1cc(C(=O)O)c(=O)c2cc(N)c(N3CCN(c4ccc(F)cc4)CC3)cc21 | 1.2 | 5.07 | 10.7 µM |  |  | 
16 | O=C(O)c1cn(C2CC2)c2cc(N3CCN(c4ccccn4)CC3)c(F)cc2c1=O | 13 | 5.30 | 65 µM |  |  | 
17 | CC(C)(C)n1cc(C(=O)O)c(=O)c2cc(N)c(N3CCN(c4ccccn4)CC3)cc21 | 4 | 5.70 | 8.1 µM | 4.09 | 290 µM | 
18 | CCOC(=O)c1cn(C)c2cc(N3CCN(c4ccccn4)CC3)c(N)cc2c1=O | 1.5 | 4.43 | 57 µM | < 3.52 | >300 µM | 
19 | CC(C)(C)n1cc(C(=O)O)c(=O)c2cc(N)c(N3CCc4ccccc4C3)cc21 | 2 | 4.40 | 80 µM |  |  | 
20 | CN1CCN(c2c(F)cc3c(=O)c(C(=O)O)cn4c3c2SCC4)CC1 [RUFLOXACIN] | 2 | 3.70 | 400 µM |  |  | 
21 | O=C(O)c1cn(C2CC2)c2cc(N3CCNCC3)c(F)cc2c1=O [CIPROFLOXACIN] | 1.6 | 4.00 | 160 µM |  |  | 
